Results as given in publication PMC10947786 (ACS synthetic biology, 2024).

Tests used:
Solubility in water = format: physicochemical; settings: purified peptide
[1] = Hydrogen-deuterium exchange MS; format: physicochemical; settings: 3:7 D2O:acetonitrile, MALDI-TOF MS (Figure S13); for Hydrogen-deuterium exchange, deuteration within 1 min: 1 min timescale
In short: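 Purified peptide was dried under vacuum and redissolved in 3:7 D2O:acetonitrile. At set time points over 24 h, aliquots were quenched by spotting onto the MALDI target with saturated sinapinic acid in 3:7 D2O:acetonitrile + 0.1% formic acid (pH = 2). Deuterium uptake was read by MALDI-TOF MS.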

Row | Substance | solubility in water (Solubility in water) | Hydrogen-deuterium exchange, deuteration within 1 min [1] | Hydrogen-deuterium exchange, deuteration within 24 h [1]
1 | mycetolassin-15 | > 20 mg/mL | only a fraction of the exchangeable protons were deuterated | not fully deuterated
2 | mycetolassin-18 | > 20 mg/mL | only a fraction of the exchangeable protons were deuterated | not fully deuterated
